The record followed here is ChEMBL document CHEMBL2331286 (ACS Med Chem Lett, 2013).

Series [1] concerns Rattus norvegicus. The series can be described thus: Dose-normalized AUC in po dosed rat. It is filed as ADME, organism-based. Particulars: in vivo.
Series [2] concerns the target T1, Serine/threonine-protein kinase B-raf (Homo sapiens, UniProt P15056, V600E). Kind of series: Inhibition of B-Raf V600E mutant in human SK-MEL-28 cells assessed as decrease in ERK phosphorylation incubated for 1 hr by immunoassay. It is filed as cell-based.
The target in series [3] is T1, Serine/threonine-protein kinase B-raf. The series can be described thus: Inhibition of N-terminal His tagged B-Raf V600E mutant (unknown origin) expressed in baculovirus infected insect cells co-expressing CDC37 assessed as decrease in biotinylated-MEK protein phosphorylation by AlphaScreen assay.
In series [4] the test system is Canis familiaris. The series can be described thus: Dose-normalized AUC in po dosed dog. It is filed as ADME, organism-based, Canis lupus familiaris. Particulars: in vivo.
Series [5] can be described thus: Oral bioavailability in monkey. It is filed as ADME, organism-based, Macaca mulatta. Particulars: rhesus monkey, in vivo.
Series [6] can be described thus: Oral bioavailability in dog. It is filed as ADME, organism-based, Canis lupus familiaris. The settings on record: in vivo.
For series [7], the system named is Rhesus monkey. Kind of series: Dose-normalized AUC in po dosed monkey. It is filed as ADME, organism-based, Macaca mulatta. The settings on record: in vivo.
The nature of series [8]: Oral bioavailability in rat. The settings on record: in vivo. It is filed as ADME, organism-based.
Series [9] can be described thus: Blood clearance in iv dosed monkey. Particulars: rhesus monkey. It is filed as ADME, organism-based, Macaca mulatta.
Series [10] can be described thus: Blood clearance in iv dosed dog. It is filed as ADME, organism-based, Canis lupus familiaris.
Series [11] is described as follows: Blood clearance in iv dosed rat. It is filed as ADME, organism-based.
Series [12] can be described thus: Intrinsic clearance in dog liver microsome at 10 uM after 30 mins by LC/MS analysis. Particulars: microsomes, 0.5 h. It is filed as ADME, Canis lupus familiaris.
Series [13] in a line: Intrinsic clearance in monkey liver microsome. It is filed as ADME, Macaca mulatta. The settings on record: rhesus monkey, microsomes.
Series [14] deals with Liver microsomes. Kind of series: Intrinsic clearance in rat liver microsome. It is filed as ADME.
In series [15] the test system is SK-MEL-28. The series can be described thus: Inhibition of B-Raf V600E mutant-driven SK-MEL-28 cell proliferation after 72 hrs by CellTiter-Glo luminescent assay. It is filed as functional, cell-based. The settings on record: Homo sapiens, SK-MEL-28, 72 h.
Series [16] relates to Mus musculus. Kind of series: In vivo inhibition of B-Raf V600E mutant-mediated ERK1/2 phosphorylation in tumor of po dosed CD1 nu/nu mouse bearing B-Raf V600E mutant harboring human A375P-F11 cells administered as single dose by duplex ELISA. It is filed as functional, organism-based. The procedure, abridged:
(§1)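 A375P-F11 xenografts in nude mice, oral gavage dosing in 0.5% HPMC/0.2% Tween-80 water pH 8.0. Tumors homogenized in Tris pH 7.5 lysis buffer with EDTA, EGTA, Triton X-100, SDS, phosphatase inhibitors, kept on ice; spun 14,000 rpm 15 min 4°C, flash frozen. Total and phospho-ERK1/2 measured by duplex electrochemiluminescent ELISA.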

Series [17] has as its system Mus musculus. Kind of series: In vivo inhibition of B-Raf V600E mutant-mediated ERK1/2 phosphorylation in tumor of CD1 nu/nu mouse bearing B-Raf V600E mutant harboring human A375P-F11 cells at =< 30 mg/kg, po administered as a single dose measured after 24 hrs by duplex ELISA. It is filed as functional, organism-based. On the set-up: dose 30 mg/kg. The procedure, abridged:
as §1

Series [18] has as its system Mus musculus. The series can be described thus: In vivo inhibition of B-Raf V600E mutant-mediated ERK1/2 phosphorylation in tumor of CD1 nu/nu mouse bearing B-Raf V600E mutant harboring human A375P-F11 cells at => 3 mg/kg, po administered as single dose measured after 2 to 6 hrs by duplex ELISA. It is filed as functional. Put shortly:
as §1

In series [19] the test system is Mus musculus. The series can be described thus: Toxicity in CD1 nu/nu mouse bearing B-Raf V600E mutant harboring human A375P-F11 cells assessed as changes in body weight at 0.1 to 100 mg/kg, po qd for 14 days. It is filed as organism-based. Details: dose 0.1-100 mg/kg, route oral. Particulars: in vivo, 336 h.
Series [20] can be described thus: Antitumor activity against B-Raf V600E mutant harboring human A375P-F11 cells xenografted in CD1 nu/nu mouse assessed as tumor growth inhibition at 100 mg/kg, po qd for 14 days by Vernier caliper. It is filed as functional. The settings on record: A375P-F11, 336 h, read-out: GI. The procedure, abridged: (§2)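 A375P-F11 (single-cell clone of A375P selected by limiting dilution) grown as xenografts in nude mice; daily oral gavage started at ~150-200 mm3 tumors, vehicle 0.5% HPMC + 0.2% Tween-80 in water pH 8.0, 0.2 mL/20 g. Calipers twice weekly; volume = length x width² x 0.5; mean volume, n=7-8 mice/group. Complete regression = >93% volume decrease for ≥1 week.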

Series [21] has as its system A375P-F11. Kind of series: Antitumor activity against B-Raf V600E mutant harboring human A375P-F11 cells xenografted in po dosed CD1 nu/nu mouse assessed as tumor growth inhibition administered qd for 14 days by Vernier caliper. It is filed as functional, organism-based. The procedure, abridged: as §2
Series [22] addresses T2, TGF-beta receptor type-1 (Homo sapiens, UniProt P36897).
T2 sequence (P36897 whole entry): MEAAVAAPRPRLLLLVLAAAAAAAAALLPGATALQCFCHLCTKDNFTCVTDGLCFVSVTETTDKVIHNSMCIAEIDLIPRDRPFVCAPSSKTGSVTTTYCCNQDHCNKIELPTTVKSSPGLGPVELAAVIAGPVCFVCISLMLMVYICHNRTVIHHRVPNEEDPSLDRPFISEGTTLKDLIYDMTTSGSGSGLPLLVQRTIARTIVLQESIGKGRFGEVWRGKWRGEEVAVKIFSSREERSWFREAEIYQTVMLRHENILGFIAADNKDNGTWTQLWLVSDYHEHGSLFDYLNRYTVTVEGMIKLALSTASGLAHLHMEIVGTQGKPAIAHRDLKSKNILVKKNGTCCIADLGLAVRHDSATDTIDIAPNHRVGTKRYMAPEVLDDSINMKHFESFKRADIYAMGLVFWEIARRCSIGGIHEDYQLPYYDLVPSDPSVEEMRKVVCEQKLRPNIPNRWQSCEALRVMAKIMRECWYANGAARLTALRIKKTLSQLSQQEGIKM
Kind of series: Inhibition of Alk5 in TGF-beta-stimulated human HepG2 cells assessed as decrease in Smad2 phosphorylation treated for 45 mins prior to TGF-beta stimulation measured after 60 mins by odyssey blot scanner analysis. It is filed as cell-based. Put shortly:
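HepG2 cells seeded at 500,000 cells/well, adhered overnight at 37°C/5% CO2 in BME+10% serum; compound added in serum-free medium for 45 min, then stimulated with 1 ng/ml TGF-β for 60 min.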

For series [23], the system named is HFF. The series can be described thus: Inhibition of proliferation of human HFF cells harboring wild type B-Raf. It is filed as cell-based.
Series [24] has as its system COLO 205. The series can be described thus: Inhibition of human COLO205 cell proliferation. It is filed as functional, cell-based.

Calls of active or inactive are those of the source. No cut-off for these calls is given here.

T1 sequence (P15056 2-766 V600E limits assumed): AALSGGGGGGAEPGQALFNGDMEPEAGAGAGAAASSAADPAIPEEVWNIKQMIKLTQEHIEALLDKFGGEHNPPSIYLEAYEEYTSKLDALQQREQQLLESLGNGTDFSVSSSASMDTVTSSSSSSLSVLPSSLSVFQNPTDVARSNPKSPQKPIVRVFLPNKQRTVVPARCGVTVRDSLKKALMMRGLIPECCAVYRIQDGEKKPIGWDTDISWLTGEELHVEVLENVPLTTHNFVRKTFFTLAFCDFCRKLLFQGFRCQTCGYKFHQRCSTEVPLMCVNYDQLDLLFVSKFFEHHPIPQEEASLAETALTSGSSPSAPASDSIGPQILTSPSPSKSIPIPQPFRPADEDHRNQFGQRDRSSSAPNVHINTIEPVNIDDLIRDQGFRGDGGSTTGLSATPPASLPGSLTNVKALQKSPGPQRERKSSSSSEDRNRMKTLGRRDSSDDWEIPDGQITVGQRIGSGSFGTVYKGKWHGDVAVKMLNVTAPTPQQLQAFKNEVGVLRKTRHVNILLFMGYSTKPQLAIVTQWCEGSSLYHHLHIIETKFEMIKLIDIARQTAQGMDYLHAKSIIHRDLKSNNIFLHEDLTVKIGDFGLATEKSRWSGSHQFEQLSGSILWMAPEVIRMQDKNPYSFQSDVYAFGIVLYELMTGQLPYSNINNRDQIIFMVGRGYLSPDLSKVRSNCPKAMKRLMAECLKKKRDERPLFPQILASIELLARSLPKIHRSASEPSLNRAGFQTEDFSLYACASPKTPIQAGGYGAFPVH

Take `CC(C)c1nc(-c2cccc(NS(=O)(=O)c3cccc(F)c3)c2)c(-c2ccnc(NC3CC3)n2)s1`: the AUC/dose in [1] amounted to 16 ng·h/mL/mg/kg. Further, the half-maximal inhibitory concentration (IC50) in series [2] was 28 nM; in series [3], 32 nM.

Turning to `CC(C)c1nc(-c2ccc(F)c(NS(=O)(=O)c3c(F)cccc3F)c2)c(-c2ccnc(NCCS(C)(=O)=O)n2)s1`, the AUC/dose was determined as 43 ng·h/mL/mg/kg in series [4] and 1024 ng·h/mL/mg/kg in series [1]. Moreover, the IC50 in [2] amounted to 51 nM; in series [3], 13 nM.

In the case of `CC(C)c1nc(-c2cccc(NS(=O)(=O)c3c(F)cccc3F)c2F)c(-c2ccnc(NCCS(C)(=O)=O)n2)s1`, the AUC/dose amounted to 68 ng·h/mL/mg/kg in [4] and 125 ng·h/mL/mg/kg in [1]. The 50% inhibitory concentration (IC50) turned out to be 7 nM in series [2] and 0.3 nM in series [3].

`CC(C)c1nc(-c2cccc(NS(=O)(=O)c3c(F)cccc3F)c2F)c(-c2ccnc(Nc3ccc(N4CCOCC4)nc3)n2)s1`: the figures for the bioavailability in series [5], in series [6] and in series [8] were 5%, 10% and 85%, respectively. The AUC/dose in [7] amounted to 23 ng·h/mL/mg/kg; in series [4], 42 ng·h/mL/mg/kg; in series [1] it was 1748 ng·h/mL/mg/kg. For the same compound, the clearance in series [9] worked out at 39 mL/min/kg; in series [10], 38 mL/min/kg; in series [11] it was 9 mL/min/kg. Also, the CLH was 53 mL/min/g in series [12], 8 mL/min/g in series [13] and 9 mL/min/g in [14]. The IC50 in series [15] came out at 48 nM; in series [2], 23 nM; in [3] it was 3.8 nM.

As to `CC(C)c1nc(-c2cccc(NS(=O)(=O)c3c(F)cccc3F)c2)c(-c2ccnc(NCCS(C)(=O)=O)n2)s1`, the AUC/dose in series [1] amounted to 34 ng·h/mL/mg/kg. The IC50 in series [2] is 4 nM; in series [3], 1 nM.

`CC(C)(C)c1nc(-c2cccc(NS(=O)(=O)c3cc(F)ccc3F)c2)c(-c2ccnc(N)n2)s1`: the AUC/dose in series [1] was found to be 27 ng·h/mL/mg/kg. Also, the results for the IC50 in series [2] and in series [3] were 7 nM and 8 nM, respectively.

Consider `CC(C)c1nc(-c2ccc(F)c(NS(=O)(=O)c3cccc(F)c3)c2)c(-c2ccnc(N)n2)s1`, for which the IC50 came to 2560 nM in series [2] and 536 nM in [3].

As for `CC(C)c1nc(-c2cccc(NS(=O)(=O)c3cccc(F)c3)c2)c(-c2ccnc(NCC(N)=O)n2)s1`, the AUC/dose in series [1] came out at 6 ng·h/mL/mg/kg. The IC50 in series [2] amounted to 26 nM; in [3], 11 nM.

For the compound `CC(C)(C)c1nc(-c2cccc(NS(=O)(=O)c3c(F)cccc3F)c2F)c(-c2ccnc(N)n2)s1` [DABRAFENIB], the inhibition result in series [16] was “Dose-dependent effect”. The inhibition entry in [17] is “inactive”. Moreover, the inhibition in vivo at 3 mg/kg in series [18] is above 50%. For the same compound, in series [19], the Activity entry was “Non-toxic”. Further, the inhibition in vivo at 100 mg/kg in series [20] was 50%. In addition, in [21], the “growth inhibition (GI)” value is “Dose-dependent effect”. Also, the IC50 amounted to 3700 nM in series [22], 3000 nM in series [23], 7 nM in series [24] and 3 nM in [15]. In addition, the AUC/dose in [4] is 3754 ng·h/mL/mg/kg; in [1], 729 ng·h/mL/mg/kg. In addition, the clearance in series [10] turned out to be 4 mL/min/kg; in [11], 18 mL/min/kg.

As to `CC(C)(C)c1nc(-c2ccc(F)c(NS(=O)(=O)c3c(F)cccc3F)c2)c(-c2ccnc(NCCS(C)(=O)=O)n2)s1`, the AUC/dose in series [1] turned out to be 1373 ng·h/mL/mg/kg. For the same compound, the half-inhibitory concentration (IC50) in series [2] is 11 nM; in series [3] it was 13 nM.

`CC(C)c1nc(-c2cccc(NS(=O)(=O)c3cccc(F)c3)c2)c(-c2ccnc(NCCCN(C)C)n2)s1`: the half-inhibitory concentration (IC50) was 73 nM in series [2] and 28 nM in [3].

For the compound `CC(C)c1nc(-c2cccc(NS(=O)(=O)c3c(F)cccc3F)c2)c(-c2ccnc(N)n2)s1`, the AUC/dose in series [1] was determined as 23 ng·h/mL/mg/kg. Besides, the IC50 in series [2] is 78 nM; in series [3] it was 40 nM.
